The source made the active and inactive calls. The rule behind the calls is not given here.
Assays:
[1] = system: T47D; assay: Cell cycle arrest in human T47D cells assessed as accumulation at G0/G1 phase at 0.5 uM after 24 hrs by propidium iodide-staining based flow cytometric analysis; assay type: functional
Procedure, shortened: (§1)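 Cells were seeded at 5 × 10^5 cells/mL. At 24 h after plating they were treated with increasing concentrations for 24 h, washed in PBS, and fixed in ice-cold 70% ethanol for at least 24 h. They were stained with propidium iodide plus RNase A for 30 min at 37 °C and analysed by flow cytometry for phase distribution.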

[2] = system: SiHa; assay: Growth inhibition of human SiHa cells after 72 hrs by CCK8 assay; assay type: functional, cell-based
Procedure, shortened: (§2)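 Cells were seeded at 2000–3000 per well and grown 24 h in serum-containing medium. They were then exposed to serially diluted compound for 72 h at 37 °C, 5% CO2. CCK8 reagent was added for 1–4 h and absorbance read at 450 nm. Inhibition = (AC − AS)/(AC − Ab) × 100%. IC50 is the average of at least three independent determinations.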

[3] = system: MCF7; assay: Induction of autophagy in human MCF7 cells assessed as increase in LC3-2 level at 0.5 uM after 48 hrs by Western blot analysis; assay type: functional, cell-based
Procedure, shortened: (§3)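 Cells treated with test agents at several concentrations for 2 days (48 h). LC3B-II detected by Western blot on lysates, with β-actin as internal control. Membranes blocked in 5% skim milk, primary antibodies at 4 °C overnight, peroxidase-conjugated anti-mouse or anti-rabbit IgG secondary, ECL detection.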

[4] = system: T47D; assay: Growth inhibition of human T47D cells after 72 hrs by CCK8 assay; assay type: functional, cell-based; procedure, shortened: as §2
[5] = system: OVCAR-5; assay: Growth inhibition of human OVCAR5 cells after 72 hrs by CCK8 assay; assay type: functional, cell-based; conditions: OVCAR-5, 72 h; procedure, shortened: as §2
[6] = system: NCI-H460; assay: Growth inhibition of human H460 cells after 72 hrs by CCK8 assay; assay type: functional, cell-based; conditions: NCI-H460, 72 h; procedure, shortened: as §2
[7] = system: SiHa; assay: Cell cycle arrest in human SiHa cells assessed as decrease in S-phase at 0.5 uM after 24 hrs by propidium iodide-staining based flow cytometric analysis; assay type: functional; procedure, shortened: as §1
[8] = system: SiHa; assay: Cell cycle arrest in human SiHa cells assessed as accumulation at G0/G1 phase at 0.5 uM after 24 hrs by propidium iodide-staining based flow cytometric analysis; assay type: functional; procedure, shortened: as §1
[9] = system: MDA-MB-231; assay: Growth inhibition of human MDA-MB-231 cells after 72 hrs by CCK8 assay; assay type: functional, cell-based; conditions: MDA-MB-231, 72 h; procedure, shortened: as §2
[10] = system: MDA-MB-231; assay: Cell cycle arrest in human MDA-MB-231 cells assessed as decrease in S-phase at 0.5 uM after 24 hrs by propidium iodide-staining based flow cytometric analysis; assay type: functional; procedure, shortened: as §1
[11] = system: HeLa; assay: Growth inhibition of human HeLa cells after 72 hrs by CCK8 assay; assay type: functional, cell-based; procedure, shortened: as §2
[12] = system: HeLa; assay: Induction of autophagy in human HeLa cells assessed as increase in LC3-2 level at 2 uM after 48 hrs by Western blot analysis; assay type: functional, cell-based
Procedure, shortened: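 Cells were treated for 48 h (2 days) with varying concentrations. Whole-cell lysates were immunoblotted for LC3B-II with β-actin as the internal control. Membranes were blocked in 5% skim milk, incubated with primary antibody overnight at 4 °C, then with peroxidase-conjugated secondary, and developed by ECL.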

[13] = system: SiHa; assay: Induction of autophagy in human SiHa cells assessed as increase in LC3-2 level at 1 uM after 48 hrs by Western blot analysis; assay type: functional, cell-based; procedure, shortened: as §3
[14] = system: MDA-MB-231; assay: Cell cycle arrest in human MDA-MB-231 cells assessed as accumulation at G0/G1 phase at 0.5 uM after 24 hrs by propidium iodide-staining based flow cytometric analysis; assay type: functional; procedure, shortened: as §1
[15] = system: MCF7; assay: Cell cycle arrest in human MCF7 cells assessed as decrease in S-phase at 0.5 uM after 24 hrs by propidium iodide-staining based flow cytometric analysis; assay type: functional; procedure, shortened: as §1
[16] = system: T47D; assay: Antitumor activity against human T47D cells xenografted in BALB/c nude mouse assessed as decrease in tumor growth at 60 mg/kg, po administered via gavage after 3 weeks relative to control; assay type: functional; conditions: 504 h, read-out: TGI
[17] = system: HeLa; assay: Cell cycle arrest in human HeLa cells assessed as decrease in S-phase at 1 uM after 24 hrs by propidium iodide-staining based flow cytometric analysis; assay type: functional; procedure, shortened: as §1
[18] = system: HeLa; assay: Cell cycle arrest in human HeLa cells assessed as accumulation at G0/G1 phase at 1 uM after 24 hrs by propidium iodide-staining based flow cytometric analysis; assay type: functional; procedure, shortened: as §1
[19] = system: T47D; assay: Cell cycle arrest in human T47D cells assessed as decrease in S-phase at 0.5 uM after 24 hrs by propidium iodide-staining based flow cytometric analysis; assay type: functional; procedure, shortened: as §1
[20] = system: MDA-MB-231; assay: Induction of autophagy in human MDA-MB-231 cells assessed as increase in LC3-2 level at 0.5 uM after 48 hrs by Western blot analysis; assay type: functional, cell-based; procedure, shortened: as §3
[21] = system: T47D; assay: Induction of autophagy in human T47D cells assessed as increase in LC3-2 level at 0.5 uM after 48 hrs by Western blot analysis; assay type: functional, cell-based; procedure, shortened: as §3
[22] = system: MCF7; assay: Cell cycle arrest in human MCF7 cells assessed as accumulation at G0/G1 phase at 0.5 uM after 24 hrs by propidium iodide-staining based flow cytometric analysis; assay type: functional; procedure, shortened: as §1
[23] = system: MCF7; assay: Growth inhibition of human MCF7 cells after 72 hrs by CCK8 assay; assay type: functional, cell-based; conditions: MCF7, 72 h; procedure, shortened: as §2
[24] = system: T47D; assay: Antitumor activity against human T47D cells xenografted in BALB/c nude mouse assessed as tumor weight at 60 mg/kg, po administered via gavage after 3 weeks (reference value: 1.23 g); assay type: functional
[25] = system: T47D; assay: Induction of autophagy in human T47D cells assessed as increase in LC3-2 puncta level at 0.5 uM after 48 hrs by immunofluorescence staining based microscopic analysis; assay type: functional, cell-based
Procedure, shortened: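 Cells seeded on glass coverslips in complete 1640 or DMEM and incubated with inhibitors at different concentrations for 48 h. Fixed in 4% paraformaldehyde, permeabilized with 0.15% Triton X-100, blocked in 4% BSA/PBS for 1 h at room temperature. Anti-LC3B (1:200) overnight, then FITC-conjugated secondary, DAPI nuclear stain. LC3B-II puncta viewed by fluorescence microscopy.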

[26] = system: SK-OV-3; assay: Growth inhibition of human SKOV3 cells after 72 hrs by CCK8 assay; assay type: functional, cell-based; conditions: SK-OV-3, 72 h; procedure, shortened: as §2

IC50 [4]: 1.58 µM | IC50 [5]: > 10 µM | IC50 [6]: > 10 µM | IC50 [9]: > 10 µM | IC50 [11]: > 10 µM | IC50 [23]: 4.98 µM | IC50 [26]: > 10 µM
Structure (SMILES): CO[C@H]1C[C@@H]2CC[C@@H](C)[C@@](O)(O2)C(=O)C(=O)N2CCCC[C@H]2C(=O)O[C@H]([C@H](C)C[C@@H]2CC[C@@H](O)[C@H](OC)C2)CC(=O)[C@H](C)/C=C(\C)[C@@H](O)[C@@H](OC)C(=O)[C@H](C)C[C@H](C)/C=C/C=C/C=C/1C [SIROLIMUS]
Activity [1]: Active | IC50 [2]: 1.76 µM | Activity [3]: Active | Activity [7]: Active | Activity [8]: Active | Activity [10]: Active | Activity [12]: Active | Activity [13]: Active | Activity [14]: Active | Activity [15]: Active | inhibition in vivo at 60 mg/kg [16]: 72.4% | Activity [17]: Active | Activity [18]: Active | Activity [19]: Active | Activity [20]: Active | Activity [21]: Active | Activity [22]: Active | Activity [24]: 0.36 g | Activity [25]: Dose-dependent effect
